# According to ChEMBL document CHEMBL5042498, “Development of 3-(4-Chlorophenyl)-1-(phenethyl)urea Analogues as Allosteric Modulators of the Cannabinoid Type-1 Receptor: RTICBM-189 is Brain Penetrant and Attenuates Reinstatement of Cocaine-Seeking Behavior” (J Med Chem, 2022):
# Calls of active or inactive are those of the source. No cut-off for these calls is given here.
# Assays:
# Cannabinoid receptor 1 [1] = target: T1, Cannabinoid receptor 1 (Homo sapiens, UniProt P21554); assay: Antagonist activity at N-terminal tagged human CB1 receptor transfected with HEK293 cells assessed as forskolin-stimulated cAMP level in presence of CP55940 by BRET assay; format: functional, cell-based
# T1 sequence (P21554 whole entry): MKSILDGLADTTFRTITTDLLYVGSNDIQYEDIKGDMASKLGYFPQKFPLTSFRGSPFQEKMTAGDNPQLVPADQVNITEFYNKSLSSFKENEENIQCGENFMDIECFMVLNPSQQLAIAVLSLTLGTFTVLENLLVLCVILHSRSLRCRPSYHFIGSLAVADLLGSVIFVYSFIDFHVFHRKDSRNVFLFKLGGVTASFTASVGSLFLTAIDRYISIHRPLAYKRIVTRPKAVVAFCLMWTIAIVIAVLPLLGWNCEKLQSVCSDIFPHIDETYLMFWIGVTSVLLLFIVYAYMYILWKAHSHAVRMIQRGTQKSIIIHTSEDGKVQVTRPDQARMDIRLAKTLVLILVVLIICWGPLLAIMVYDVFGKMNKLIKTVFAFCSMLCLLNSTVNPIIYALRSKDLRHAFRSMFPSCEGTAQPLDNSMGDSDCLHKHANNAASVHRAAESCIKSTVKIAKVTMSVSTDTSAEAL
# Outline: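 HEK293 cells stably expressing hCB1 (3HA-tagged at Otago, untagged at RTI) are transiently transfected with the CAMYEL BRET cAMP sensor. Cells are serum-starved 30 min and given 5 μM coelenterazine H final. Compound dilutions are added together with 5 μM forskolin and 1 μM CP55,940. BRET (460/535) is read for about 20 min at 37 °C.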
# Rattus norvegicus = assay: Attenuation of cocaine reinstatement in 7 day cocaine treated Sprague-Dawley rat assessed as reduction in cocaine seeking behaviour at 10 mg/kg, ip treated for 10 mins prior to administration of cocaine priming injection; format: functional, organism-based
# Outline: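 Male Sprague-Dawley rats (280-300 g) with jugular catheters self-administered cocaine (0.75 mg/kg/inf, FR1 raised to FR5) in 2-h sessions for 14 days, then underwent 7 days of extinction. On the test day, compound (10 mg/kg) or vehicle was given 10 min before a priming cocaine injection (10 mg/kg i.p.), and lever responding was measured.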
# [2] = Elimination half life in Sprague-Dawley rat plasma 10 mg/kg, ip measured upto 24 hrs post dose by LC-MS/MS analysis
# [3] = Aqueous solubility of compound; format: physicochemical; conditions: buffer
# Cannabinoid receptor 1 [4] = target: T1, Cannabinoid receptor 1; assay: Allosteric antagonist activity against human CB1 receptor expressed in HEK293 cells membrane measured after 60 mins by [35S]GTPgammaS binding assay; format: functional, cell membranes
# Outline: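 Membranes from HEK293 cells expressing hCB1 are used in assay buffer (50 mM Tris, 3 mM MgCl2, 0.2 mM EGTA, 100 mM NaCl, 1 mg/ml BSA, pH 7.4). They are preincubated 10 min, then incubated 60 min at 30 °C with 30 μM GDP, 0.1 nM [35S]GTPγS, 100 nM CP55,940 and serially diluted compound (0.1% DMSO final). Nonspecific binding is set with 30 μM unlabeled GTPγS. Reactions are filtered. Data are normalized to CP55,940 alone and fitted by 3-parameter regression; mean of ≥3 experiments in duplicate.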
# [5] = Tmax in Sprague-Dawley rat brain at 10 mg/kg, ip measured upto 24 hrs post dose by LC-MS/MS analysis
# [6] = Plasma protein binding in rat; format: ADME, cell-free
# [7] = Clearance in Sprague-Dawley rat plasma at 10 mg/kg, ip measured upto 24 hrs post dose by LC-MS/MS analysis
# [8] = AUC infinity in Sprague-Dawley rat brain 10 mg/kg, ip measured upto 24 hrs post dose by LC-MS/MS analysis
# [9] = target: Cannabinoid receptor 2 (Homo sapiens) (UniProt P34972); assay: Agonist activity at human CB2 receptor CP55940-stimulated calcium mobilization at 10 uM incubated for 15 mins FLIPR assay relative to control; format: functional
# Chain of Cannabinoid receptor 2 (Homo sapiens) (P34972 whole entry): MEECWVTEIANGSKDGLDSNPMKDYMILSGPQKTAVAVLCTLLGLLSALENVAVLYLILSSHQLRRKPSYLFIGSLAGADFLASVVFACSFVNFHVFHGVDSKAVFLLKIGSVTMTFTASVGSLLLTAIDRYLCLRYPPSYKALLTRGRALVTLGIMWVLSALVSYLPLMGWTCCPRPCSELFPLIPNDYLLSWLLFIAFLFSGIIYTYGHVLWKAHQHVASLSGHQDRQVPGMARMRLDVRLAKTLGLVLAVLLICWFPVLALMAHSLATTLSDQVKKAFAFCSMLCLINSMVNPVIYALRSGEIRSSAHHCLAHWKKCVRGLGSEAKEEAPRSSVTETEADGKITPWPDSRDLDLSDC
# Outline: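 CB2 agonist screen in CHO-RD-HGA16 cells stably expressing human CB2, loaded with Calcium 5 dye for 45 min at 37 °C. Cells were pretreated 15 min with vehicle, then the test compound was added at a single concentration. Fluorescence was read on FLIPR every 1 s for 90 s (485/525 nm). Response is expressed as % of CP55,940 Emax.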
# [10] = Toxicity in Sprague-Dawley rat assessed as reduction in locomotion at 10 mg/kg, ip; format: organism-based; conditions: in vivo
# Outline: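 Rats received 10 mg/kg i.p. compound or vehicle 15 min before being placed in locomotion chambers, after at least three days of handling. Locomotor activity was recorded for 30 min and analysed by two-way ANOVA.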
# [11] = target: Cannabinoid receptor 2 (Homo sapiens) (UniProt P34972); assay: Antagonist activity at human CB2 receptor CP55940-stimulated calcium mobilization incubated for 15 mins FLIPR assay; format: functional; parameters: concentration or dose not given beside the values
# Outline: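 CB2 antagonist screen in human CB2 CHO-RD-HGA16 cells loaded with Calcium 5 dye. Cells were pretreated 15 min at 37 °C with the test compound at a single concentration (10 μM), then challenged with CP55,940 at its EC80 during the FLIPR read (90 s, 485/525 nm). Response is expressed as % inhibition of the CP55,940 EC80 signal.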
# [12] = Cmax in Sprague-Dawley rat brain at 10 mg/kg, ip measured upto 24 hrs post dose by LC-MS/MS analysis
# [13] = AUC infinity in Sprague-Dawley rat plasma 10 mg/kg, ip measured upto 24 hrs post dose by LC-MS/MS analysis
# Cannabinoid receptor 1 [14] = target: T1, Cannabinoid receptor 1; assay: Allosteric antagonist activity at human CB1 receptor expressed in CHO-RD-HGA16 cells overexpressing Galpha16 assessed as inhibition of CP55940-stimulated calcium mobilization incubated for 15 mins FLIPR assay; format: functional, cell-based
# [15] = Cmax in Sprague-Dawley rat plasma at 10 mg/kg, ip measured upto 24 hrs post dose by LC-MS/MS analysis
# [16] = Metabolic stability in rat liver microsomes assessed as clearance in presence of NADPH measured upto 45 mins by LC-MS/MS analysis; format: ADME, Microsome; conditions: 0.75 h
# Outline: (§1)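 Rat liver microsomes (0.5 mg/mL protein) in 100 mM potassium phosphate, pH 7.4, at 37 °C with 1 mM NADPH. Samples were taken at 0, 5, 15, 30 and 45 min, quenched with acetonitrile and analysed by LC/MS/MS. Half-life and clearance were derived from two independent experiments in duplicate.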
# [17] = Apparent permeability across basolateral to apical side in MDCK-MDR1 cells at 10 uM measured upto 90 mins by LC-MS/MS analysis; format: ADME, cell-based, Canis lupus familiaris; conditions: dog, mdck-mdr1, 1.5 h
# Outline: (§2)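 MDCK-MDR1 cells (passage 5) were grown 3 days on polycarbonate Transwell supports and equilibrated 30 min at 37 °C in HBSS with 10 mM HEPES and 0.25% BSA, pH 7.4, before TEER was measured. Test article at 10 μM was placed in the donor chamber (apical or basolateral), with light agitation at 37 °C. Receiver samples were taken at 30, 60 and 90 min and analysed by LC-MS/MS. Papp = (dQ/dt)/(A·Ci·60). References were atenolol, propranolol and digoxin.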
# [18] = Tmax in Sprague-Dawley rat plasma at 10 mg/kg, ip measured upto 24 hrs post dose by LC-MS/MS analysis
# [19] = Apparent permeability across apical to basolateral side in MDCK-MDR1 cells at 10 uM measured upto 90 mins by LC-MS/MS analysis; format: ADME, cell-based, Canis lupus familiaris; conditions: dog, mdck-mdr1, 1.5 h; outline: as §2
# [20] = Metabolic stability in rat liver microsomes assessed as half life in presence of NADPH measured upto 45 mins by LC-MS/MS analysis; format: ADME, Microsome; conditions: 0.75 h; outline: as §1
smiles,measurement,setting,value
O=C(NCCc1cccc(Cl)c1)Nc1ccc(Cl)cc1,IC50,Cannabinoid receptor 1 [1],1510 nM
same,Activity,Rattus norvegicus,Active
same,half-life,[2],37.8 min
same,solubility,[3],< 1 µM
same,IC50,Cannabinoid receptor 1 [4],5130 nM
same,Tmax,[5],24 min
same,PPB,[6],99.6%
same,CL/F,[7],241 mL/min/kg
same,AUC(0-inf),[8],1440 ng·h/mL
same,Emax,[9],< 20%
same,Activity,[10],Non-Toxic
same,Activity,[11],< 35%
same,Cmax,[12],595 ng/mL
same,AUC(0-inf),[13],715 ng·h/mL
same,IC50,Cannabinoid receptor 1 [14],28.8 nM
same,Cmax,[15],288 ng/mL
same,CLH,[16],99.3 µL/min/mg
same,Papp,[17],21.3 10^-6 cm/s
same,Tmax,[18],24 min
same,Papp,[19],19.2 10^-6 cm/s
same,t1/2,[20],14.9 min
